Experimental data taken from PubChem BioAssay AID504485 (Sanford-Burnham Center for Chemical Genomics, 2011).
Active and inactive are the calls of the source.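 The calls were made as follows: active = mean IC50 at or below 20 µM; inactive = the rest.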

Each molecule was assayed on 697 B-cell NF-kB luciferase, PMA/ionomycin, 16 h (assay: stimulated NF-kB reporter signal decrease, 697 cells – cell-based, luminescence, B-cell NF-kB inhibitor project, SAR follow-up (AID 504485)).
Summary of the method: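 Technique: luciferase luminescence with SteadyGlo reagent / Assay system: human 697 B-cell line with NF-kB-driven luciferase reporter / Timing: 1 h pretreatment, 16 h stimulation, 37 °C / Reagent: PMA plus ionomycin stimulation of NF-kB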

| Structure (SMILES) | IC50 |
| --- | --- |
| COc1ccc(C(=O)Nc2ccc3[nH]c(-c4cccc(OC)c4)cc(=O)c3c2)cc1 | > 79 µM (inactive) |
| CCNC(=O)CCc1nc(-c2ccc(C(C)(C)C)cc2)no1 | 0.03 µM |
| CC(C)(C)c1ccc(-c2noc(CCC(=O)NC3CC3)n2)cc1 | 0.06 µM |
| CCNC(=O)CCc1nc(-c2ccccc2Cl)no1 | > 79 µM (inactive) |
| COc1ccc(-c2nc(CSCC(=O)NCc3ccco3)c(C)o2)cc1 | 29.5 µM (inactive) |
| CCc1ccc(-c2noc(CCC(=O)NC(C)CC)n2)cc1 (stereo not drawn) | > 79 µM (inactive) |
| CNC(=O)CCc1nc(-c2ccc(C(C)C)cc2)no1 | 0.21 µM |
| CCOc1ccc(-c2nc(CSCC(N)=O)c(C)o2)cc1 | < 0.15 µM |
| CCC(C)NC(=O)CCc1nc(-c2ccc(C(C)(C)C)cc2)no1 (stereo not drawn) | 0.49 µM |
| CNC(=O)CCc1nc(-c2ccc(C(C)(C)C)cc2)no1 | < 0.16 µM |
| CCc1ccc(-c2nc(CSCC(=O)NC3CC3)c(C)o2)cc1 | 0.48 µM |
| CCOc1ccc(-c2nc(CSCC(=O)O)c(C)o2)cc1 | < 0.15 µM |
| CC(C)(C)c1ccc(-c2noc(CCC(=O)O)n2)cc1 | 0.19 µM |
| CC(C)(C)c1ccc(-c2noc(CCC(N)=O)n2)cc1 | < 0.16 µM |
| CCc1ccc(-c2nc(CSCC(=O)NCc3ccco3)c(C)o2)cc1 | 49.4 µM (inactive) |
| O=C(O)CCc1nc(-c2ccccc2)no1 | > 79 µM (inactive) |
| CCCCc1ccc(-c2noc(CCC(=O)NC3CC3)n2)cc1 | 0.21 µM |
| CCOc1cccc(-c2nc(CSCC(=O)NC3CC3)c(C)o2)c1 | > 79 µM (inactive) |
| CCCCc1ccc(-c2noc(CCC(=O)NC(C)(C)C)n2)cc1 | 2.31 µM |
| CCCCc1ccc(-c2noc(CCC(=O)NC(C)CC)n2)cc1 (stereo not drawn) | 0.67 µM |
| Cc1oc(-c2ccccc2)nc1CSCC(=O)NC1CC1 | > 79 µM (inactive) |
| CCOc1ccccc1-c1nc(CSCC(=O)NC2CC2)c(C)o1 | > 79 µM (inactive) |
| CCCCOc1ccc(-c2nc(CSCC(=O)NCc3ccco3)c(C)o2)cc1 | 0.26 µM |
| CCNC(=O)CCc1nc(-c2cccc(C)c2)no1 | > 79 µM (inactive) |
| CCNC(=O)CCc1nc(-c2c(Cl)cccc2Cl)no1 | > 79 µM (inactive) |
| CCCOc1ccc(-c2nc(CSCC(=O)NCc3ccco3)c(C)o2)cc1 | 0.17 µM |

| Structure (SMILES) | IC50 |
| --- | --- |
| CC(C)Nc1ccc(C(CC(=O)O)NC(=O)c2ccccc2)cc1[N+](=O)[O-] (stereo not drawn) | > 79 µM (inactive) |
| CCCCc1ccc(-c2noc(CCC(=O)NCC)n2)cc1 | 0.22 µM |
| Cc1ccc(-c2nc(CSCC(=O)NCc3ccco3)c(C)o2)cc1 | > 79 µM (inactive) |
| CCCCc1ccc(-c2noc(CCC(=O)NC)n2)cc1 | 0.2 µM |
| CCOc1ccc(-c2nc(CSCC(=O)NCC3CC3)c(C)o2)cc1 | 1.32 µM |
| CC(C)c1ccc(-c2noc(CCC(=O)NC3CC3)n2)cc1 | 0.26 µM |
| O=C(CCc1nc(-c2ccccc2)no1)NC1CC1 | > 79 µM (inactive) |
| CCOc1ccc(-c2nc(CSCC(=O)NC3CC3)c(-c3ccccc3)o2)cc1 | > 79 µM (inactive) |
| CC(C)(C)NC(=O)CCc1nc(-c2ccccc2)no1 | > 79 µM (inactive) |
| COC(=O)CCc1nc(-c2ccc(C(C)(C)C)cc2)no1 | < 0.16 µM |
| CCOc1ccc(-c2nc(CSCC(=O)NC3CCC3)c(C)o2)cc1 | 3.23 µM |
| CCOC(=O)CC(NC(=O)c1ccc(Br)cc1)c1ccc(F)c([N+](=O)[O-])c1 (stereo not drawn) | 36.8 µM (inactive) |
| CCOc1ccc(-c2nc(CSCC(=O)N3CCOCC3)c(C)o2)cc1 | > 79 µM (inactive) |
| CCOc1ccccc1-c1nc(CSCC(=O)O)c(C)o1 | > 79 µM (inactive) |
| CCNC(=O)CCc1nc(-c2ccccc2C)no1 | > 79 µM (inactive) |
| Cc1oc(-c2ccc(C(F)(F)F)cc2)nc1CSCC(=O)NC1CC1 | 15.7 µM |
| CCCOc1ccc(-c2nc(CSCC(=O)NC3CC3)c(C)o2)cc1 | < 0.15 µM |
| CCNC(=O)CCc1nc(-c2cccc(F)c2)no1 | > 79 µM (inactive) |
| CCC(C)NC(=O)CCc1nc(-c2ccc(C(C)C)cc2)no1 (stereo not drawn) | 7.96 µM |
| COc1cccc(-c2cc(=O)c3cc(NC(=O)c4ccc(N(C)C)cc4)ccc3[nH]2)c1 | > 79 µM (inactive) |
| CCc1ccc(-c2noc(CCC(=O)NC)n2)cc1 | > 79 µM (inactive) |
| CCC(C)NC(=O)CCc1nc(-c2ccccc2)no1 (stereo not drawn) | > 79 µM (inactive) |
| C#CCNC(=O)CSCc1nc(-c2ccc(OCC)cc2)oc1C | < 0.15 µM |
| CCCOc1ccc(-c2nc(CSCC(=O)O)c(C)o2)cc1 | < 0.15 µM |
| CCN(CC)C(=O)CCc1nc(-c2ccc(C(C)(C)C)cc2)no1 | 58.4 µM (inactive) |
| Cc1oc(-c2ccc(C(F)(F)F)cc2)nc1CSCC(=O)O | 0.97 µM |

| Structure (SMILES) | IC50 |
| --- | --- |
| CCNC(=O)CCc1nc(-c2ccc(C(C)C)cc2)no1 | 0.32 µM |
| CNC(=O)CCc1nc(-c2ccccc2)no1 | > 79 µM (inactive) |
| CCNC(=O)CCc1nc(-c2cccc(OC)c2)no1 | > 79 µM (inactive) |
| CCc1ccc(-c2nc(CSCC(=O)NC3CC3)c(-c3ccccc3)o2)cc1 | > 79 µM (inactive) |
| CC(C)c1ccc(-c2noc(CCC(=O)NC(C)(C)C)n2)cc1 | 26.9 µM (inactive) |
| Cc1oc(-c2ccc(OC(F)(F)F)cc2)nc1CSCC(=O)NC1CC1 | 2.23 µM |
| CCc1ccc(-c2noc(CCC(=O)NC(C)(C)C)n2)cc1 | > 79 µM (inactive) |
| CC(C)(C)c1ccc(-c2noc(CCC(=O)NC3CCC3)n2)cc1 | 0.41 µM |
| CCOc1ccc(-c2nc(CSCC(=O)NC3CC3)c(C)o2)cc1 | 0.19 µM |
| CCNC(=O)CCc1nc(-c2ccc(CC)cc2)no1 | > 79 µM (inactive) |
| CCCCOc1ccc(-c2nc(CSCC(=O)O)c(C)o2)cc1 | 0.18 µM |
| COc1cccc(-c2cc(=O)c3cc(NC(=O)c4ccccc4)ccc3[nH]2)c1 | > 79 µM (inactive) |
| CCOc1ccc(-c2nc(CSCC(=O)NCc3ccco3)c(C)o2)cc1 | 0.21 µM |
| Cc1oc(-c2ccccc2)nc1CSCC(=O)NCc1ccco1 | > 79 µM (inactive) |
| CCc1ccc(-c2noc(CCC(=O)NC3CC3)n2)cc1 | > 79 µM (inactive) |
| CCNC(=O)CCc1nc(-c2ccc(OCC)cc2)no1 | > 79 µM (inactive) |
| CCOc1ccc(-c2nc(CSCC(=O)NC(C)(C)C)c(C)o2)cc1 | 60.5 µM (inactive) |
| CCNC(=O)CCc1nc(-c2ccccc2)no1 | > 79 µM (inactive) |
| Cc1oc(-c2ccc(OC(F)(F)F)cc2)nc1CSCC(=O)O | 0.24 µM |
| CCOc1ccc(-c2nc(CSCC(=O)N(C)C)c(C)o2)cc1 | > 79 µM (inactive) |
| Cc1ccc(-c2nc(CSCC(=O)NC3CC3)c(C)o2)cc1 | 16.2 µM |
| CCOc1ccc(-c2noc(CCC(=O)O)n2)cc1 | 34 µM (inactive) |
| COc1ccc(-c2nc(CSCC(=O)NC3CC3)c(C)o2)cc1 | 29.2 µM (inactive) |
| CCCCOc1ccc(-c2nc(CSCC(=O)NC3CC3)c(C)o2)cc1 | 0.24 µM |
| CN(C)C(=O)CCc1nc(-c2ccc(C(C)(C)C)cc2)no1 | 41.5 µM (inactive) |
| CCOc1ccc(-c2nc(CSCC(=O)NC)c(C)o2)cc1 | 0.33 µM |
